These results are taken from ChEMBL document CHEMBL5523690, “Synergistic effect of tryptamine-urea derivatives to overcome the chromosomally-mediated colistin resistance in Klebsiella pneumoniae” (Bioorg Med Chem, 2024).

As usually defined, the MIC is the lowest concentration found to suppress growth.

Data set [1] has as its system Escherichia coli. Briefly: Antibacterial activity against Escherichia coli ATCC25922 assessed as inhibition of visible bacterial growth measured after 20 hrs under aerobic condition by two fold serial dilution assay. The class given is functional. The procedure, abridged: (§1)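 Broth microdilution following EUCAST. Compound was tested at final well concentrations of 0.25–128 µg/mL against 5.10^5 CFU/mL inoculum, incubated 20 h at 37 °C aerobically. MIC was taken as the lowest concentration with no visible growth. There were three independent experiments per strain.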

The test system of data set [2] is Klebsiella pneumoniae. Briefly: Antibacterial activity against Klebsiella pneumoniae ATCC700603 assessed as inhibition of visible bacterial growth measured after 20 hrs under aerobic condition by two fold serial dilution assay. The class given is functional. The procedure, abridged:
as §1

Data set [3] has as its system Pseudomonas aeruginosa. Briefly: Antibacterial activity against Pseudomonas aeruginosa ATCC27853 assessed as inhibition of visible bacterial growth measured after 20 hrs under aerobic condition by two fold serial dilution assay. The class given is functional. The procedure, abridged:
as §1

Data set [4] deals with Escherichia coli. The experiment in a line: Antibacterial activity against colistin resistant Escherichia coli NTCC 13846 harboring mcr-1 gene assessed as inhibition of visible bacterial growth measured after 20 hrs under aerobic condition by two fold serial dilution assay. The class given is functional.
The subject of data set [5] is Escherichia coli. The experiment in a line: Antibacterial activity against colistin resistant Escherichia coli A50 harboring mcr-1 gene assessed as inhibition of visible bacterial growth measured after 20 hrs under aerobic condition by two fold serial dilution assay. The class given is functional.
Data set [6] has as its system Klebsiella pneumoniae. The experiment in a line: Antibacterial activity against chromosomally-mediated resistant Klebsiella pneumoniae BA03057 assessed as inhibition of visible bacterial growth measured after 20 hrs under aerobic condition by two fold serial dilution assay. The class given is functional.
Data set [7] relates to Pseudomonas aeruginosa. Briefly: Antibacterial activity against chromosomally-mediated colistin resistant Pseudomonas aeruginosa 15080 assessed as inhibition of visible bacterial growth measured after 20 hrs under aerobic condition by two fold serial dilution assay. The class given is functional.
The subject of data set [8] is Pseudomonas aeruginosa. The experiment in a line: Antibacterial activity against chromosomally-mediated colistin resistant Pseudomonas aeruginosa 10039 assessed as inhibition of visible bacterial growth measured after 20 hrs under aerobic condition by two fold serial dilution assay. The class given is functional.
For data set [9], the system named is Pseudomonas aeruginosa. The experiment in a line: Antibacterial activity against chromosomally-mediated colistin resistant Pseudomonas aeruginosa 1002 assessed as inhibition of visible bacterial growth measured after 20 hrs under aerobic condition by two fold serial dilution assay. The class given is functional.
The subject of data set [10] is Klebsiella pneumoniae. The experiment in a line: Synergistic antibacterial activity against Klebsiella pneumoniae BA03057 assessed as fractional inhibitory concentration index incubated for 24 hrs under aerobic condition in presence of colistin by checkerboard assay. The class given is functional. The procedure, abridged:
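Checkerboard against KP BA03057 at 5.10^5 CFU/mL. Colistin was two-fold diluted 0–64 µg/mL across compound two-fold diluted 0–100 µM. Plates were incubated 24 h at 37 °C aerobically and absorbance read at 600 nm. FICI = MIC(compound, combined)/MIC(compound alone) + MIC(colistin, combined)/MIC(colistin alone), with synergy at FICI < 0.5. Plates were run in duplicate.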

Data set [11] has as its system Escherichia coli. Briefly: Colistin adjuvant activity against colistin-resistant Escherichia coli A50 assessed as antibacterial effect by measuring colistin MIC incubated for 24 hrs under aerobic condition by two fold serial dilution method. The class given is functional.
Data set [12] relates to Klebsiella pneumoniae. Briefly: Colistin adjuvant activity against colistin-resistant Klebsiella pneumoniae BA03057 assessed as antibacterial effect by measuring colistin MIC incubated for 24 hrs under aerobic condition by two fold serial dilution method. The class given is functional.
The test system of data set [13] is Escherichia coli. The experiment in a line: Colistin adjuvant activity against colistin-resistant Escherichia coli A50 assessed as colistin MIC by measuring potentiation fold incubated for 24 hrs under aerobic condition by two fold serial dilution method relative to colistin alone. The class given is functional.
For data set [14], the system named is Klebsiella pneumoniae. Briefly: Colistin adjuvant activity against colistin-resistant Klebsiella pneumoniae BA03057 assessed as colistin MIC by measuring potentiation fold incubated for 24 hrs under aerobic condition by two fold serial dilution method relative to colistin alone. The class given is functional.
In data set [15] the test system is Erythrocyte. Briefly: Hemolytic activity in sheep RBC assessed as RBC deformation at 25 uM measured after 1 hr in presence of colistin by fluorescence microscopic analysis. The class given is toxicity, cell-based, Ovis aries. The procedure, abridged:
(§2)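 PBS-washed sheep erythrocytes were exposed to compound in PBS at 25–800 µM, or 25 µM plus colistin 1 µg/mL. Each reaction held 5% (v/v) RBCs and 5% (v/v) DMSO, incubated 1 h at 37 °C with 100 rpm agitation, then centrifuged at 1000 g, 4 °C. Cell shape was examined by optical microscopy. Triplicates.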

A short description of data set [16]: Hemolytic activity in sheep RBC assessed as survival rate at 25 uM measured after 1 hr in presence of colistin by fluorescence microscopic analysis relative to control. The class given is toxicity, cell-based, Ovis aries, Erythrocyte. The conditions noted are these: sheep red blood cells (erythrocytes), read-out: Survival. The procedure, abridged:
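Washed sheep erythrocytes in PBS, 5% (v/v) final with 5% (v/v) DMSO, given 25 µM agent plus colistin 1 µg/mL; 1 h at 37 °C, shaking 100 rpm; Triton X-100 0.5% positive and PBS negative controls; cells spun off at 1000 g, 4 °C; absorbance (750–600 nm) read as % RBC survival; triplicate; shape checked by optical microscopy.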

Data set [17] has as its system Erythrocyte. The experiment in a line: Hemolytic activity in sheep RBC assessed as hemolysis at 25 uM measured after 1 hr by fluorescence microscopic analysis. The class given is toxicity, cell-based, Ovis aries. The procedure, abridged:
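Sheep erythrocytes, PBS-washed, were treated at 5% (v/v) with compound (25–800 µM) in 5% (v/v) DMSO for 1 h at 37 °C, shaking at 100 rpm. Controls were 0.5% Triton X-100 (positive) and PBS (negative). After centrifugation at 1000 g, 4 °C, hemolysis was assessed visually and by absorbance (750–600 nm) as percent RBC survival. Triplicate.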

The test system of data set [18] is Erythrocyte. Briefly: Hemolytic activity in sheep RBC assessed as hemolysis at 1600 uM measured after 1 hr by fluorescence microscopic analysis. The class given is toxicity, cell-based, Ovis aries.
Data set [19] concerns Erythrocyte. Briefly: Hemolytic activity in sheep RBC assessed as RBC deformation at 800 uM measured after 1 hr by fluorescence microscopic analysis. The class given is toxicity, cell-based, Ovis aries. In a few lines: as §2

The structures appear in SMILES notation.

As to `O=C(NCCc1c[nH]c2ccccc12)Nc1cccc(Cl)c1`, the MIC with Escherichia coli [1], in the data set with Klebsiella pneumoniae [2], in the data set with Pseudomonas aeruginosa [3], in the data set on Escherichia coli [4], with Escherichia coli [5] and in the data set on Klebsiella pneumoniae [6] was over 128 µg/mL in each case. In addition, the minimum inhibitory concentration (MIC) is over 128 µg/mL in the data set on Pseudomonas aeruginosa [7]; over 128 µg/mL in the data set with Pseudomonas aeruginosa [8]; over 128 µg/mL in the data set with Pseudomonas aeruginosa [9]; 8 µg/mL in the data set on Escherichia coli [11]; 2 µg/mL with Klebsiella pneumoniae [12]. The “fractional inhibitory concentration index (FICI)” value with Klebsiella pneumoniae [10] amounted to 0.062. Besides, the “fold change (FC)” value in the data set with Escherichia coli [13] came to 1; in the data set with Klebsiella pneumoniae [14] it was 0.031.

As for `O=C(NCCc1c[nH]c2ccccc12)Nc1ccccc1Br`, the MIC in the data set on Escherichia coli [1], in the data set on Klebsiella pneumoniae [2], in the data set with Pseudomonas aeruginosa [3], in the data set on Escherichia coli [4], in the data set on Escherichia coli [5] and with Klebsiella pneumoniae [6] was over 128 µg/mL in each case. Besides, the MIC with Pseudomonas aeruginosa [7] is over 128 µg/mL; with Pseudomonas aeruginosa [8] it was over 128 µg/mL; in the data set with Pseudomonas aeruginosa [9] it was over 128 µg/mL; in the data set on Escherichia coli [11], 4 µg/mL; with Klebsiella pneumoniae [12], 2 µg/mL. Moreover, the “fractional inhibitory concentration index (FICI)” value in the data set with Klebsiella pneumoniae [10] is given as 0.31. The “fold change (FC)” value in the data set on Escherichia coli [13] is 0.5; with Klebsiella pneumoniae [14], 0.031.

On to `O=C(NCCc1c[nH]c2ccccc12)Nc1ccc(C(F)(F)F)cc1`, for which the MIC with Escherichia coli [1], in the data set on Klebsiella pneumoniae [2], in the data set with Pseudomonas aeruginosa [3], in the data set with Escherichia coli [4], in the data set on Escherichia coli [5] and with Klebsiella pneumoniae [6] was over 128 µg/mL throughout. For the same compound, the minimal inhibitory concentration (MIC) was over 128 µg/mL with Pseudomonas aeruginosa [7]; over 128 µg/mL in the data set with Pseudomonas aeruginosa [8]; over 128 µg/mL in the data set with Pseudomonas aeruginosa [9]; 8 µg/mL in the data set on Escherichia coli [11]; 2 µg/mL in the data set with Klebsiella pneumoniae [12]. Moreover, the “fractional inhibitory concentration index (FICI)” value in the data set on Klebsiella pneumoniae [10] was found to be 0.167. The “fold change (FC)” value with Escherichia coli [13] is 1; with Klebsiella pneumoniae [14] it was 0.031.

In the case of `O=C(NCCc1c[nH]c2ccccc12)Nc1cccc(F)c1`, the minimal inhibitory concentration (MIC) in the data set with Escherichia coli [1], in the data set on Klebsiella pneumoniae [2], in the data set with Pseudomonas aeruginosa [3], with Escherichia coli [4], with Escherichia coli [5] and with Klebsiella pneumoniae [6] was over 128 µg/mL each time. Besides, the MIC in the data set with Pseudomonas aeruginosa [7] is over 128 µg/mL; in the data set on Pseudomonas aeruginosa [8], over 128 µg/mL; in the data set on Pseudomonas aeruginosa [9] it was over 128 µg/mL; with Escherichia coli [11], 4 µg/mL; with Klebsiella pneumoniae [12] it was 1 µg/mL. The Activity result in the data set on Erythrocyte [15], in the data set on Erythrocyte [17], with Erythrocyte [18] and with Erythrocyte [19] was “Non-Toxic” each time. In data set [16], the viability at 1 h, 25 µM stood at 96%. Also, the “fractional inhibitory concentration index (FICI)” value in the data set with Klebsiella pneumoniae [10] is listed as 0.073. In addition, the “fold change (FC)” value in the data set on Escherichia coli [13] is on record as 0.5.

Regarding `CCCCCCNC(=O)NCCc1c[nH]c2ccccc12`, the minimum inhibitory concentration (MIC) with Escherichia coli [1], with Klebsiella pneumoniae [2], in the data set on Pseudomonas aeruginosa [3], with Escherichia coli [4], in the data set on Escherichia coli [5] and in the data set on Klebsiella pneumoniae [6] was over 128 µg/mL each time. Further, the minimum inhibitory concentration (MIC) was over 128 µg/mL in the data set with Pseudomonas aeruginosa [7]; over 128 µg/mL in the data set with Pseudomonas aeruginosa [8]; over 128 µg/mL in the data set on Pseudomonas aeruginosa [9]; 4 µg/mL with Escherichia coli [11]; 2 µg/mL in the data set with Klebsiella pneumoniae [12]. In the data set with Klebsiella pneumoniae [10], the “fractional inhibitory concentration index (FICI)” value is on record as 0.143. The “fold change (FC)” value was 0.5 with Escherichia coli [13] and 0.031 in the data set with Klebsiella pneumoniae [14].
